Reference: ChEMBL document CHEMBL3421617, “Synthesis of selenazolopyridine derivatives with capability to induce apoptosis in human breast carcinoma MCF-7 cells through scavenge of intracellular ROS” (Eur J Med Chem, 2015)
Active and inactive are the calls of the source. The rule behind the calls is not given here.

Assays:
[1] = Cytotoxicity against human L02 cells assessed as cell viability after 72 hrs by MTT assay; format: cell-based; details: L02, 72 h
Summary of the method: (§1)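 Cells obtained from ATCC; human normal liver L02 included as the non-cancer line. Cells treated with various concentrations for 72 h. Viability read by MTT assay and IC50 values calculated from the concentration series.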

HepG2 = test: Cytotoxicity against human HepG2 cells assessed as cell viability after 72 hrs by MTT assay; format: functional, cell-based; details: HepG2, 72 h; summary of the method: as §1
MCF7 [2] = test: Cytotoxicity against human MCF7 cells assessed as cell viability after 72 hrs by MTT assay; format: functional, cell-based; details: for IC50: MCF7, 72 h; summary of the method: as §1
MCF7 [3] = test: Inhibition of intracellular ROS production in human MCF7 cells assessed as decrease in DHE fluorescence intensity at 80 uM after 30 mins by fluorescence microscopy; format: functional, cell-based
Summary of the method: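 Cells loaded with DHE (10 µM) in a culture dish at 37 °C for 30 min, then treated at 80 µM. Imaged at once by fluorescence microscopy, with red DHE fluorescence followed for 30 min.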

MCF7 [4] = test: Cell cycle arrest in human MCF7 cells assessed as cells at Sub-G1 phase at 30 uM by flow cytometry (reference value: 3.3%); format: functional
MCF7 [5] = test: Cell cycle arrest in human MCF7 cells assessed as cells at G2/M phase at 20 uM by flow cytometry (reference value: 41.5%); format: functional
[6] = Antioxidant activity assessed as ABTS radical scavenging activity; format: physicochemical; details: TDE = time-dependent effect
MCF7 [7] = test: Cell cycle arrest in human MCF7 cells assessed as cells at Sub-G1 phase by flow cytometry; format: functional, cell-based
MCF7 [8] = test: Cell cycle arrest in human MCF7 cells assessed as cells at G0/G1 phase at 40 uM by flow cytometry (reference value: 41.9%); format: functional
[9] = Antioxidant activity assessed as DPPH free radical scavenging activity; format: physicochemical; details: TDE = time-dependent effect
MCF7 [10] = test: Cell cycle arrest in human MCF7 cells assessed as cells at S phase at 30 uM by flow cytometry (reference value: 16.6%); format: functional
MCF7 [11] = test: Cell cycle arrest in human MCF7 cells assessed as cells at G2/M phase at 40 uM by flow cytometry (reference value: 41.5%); format: functional
MCF7 [12] = test: Cell cycle arrest in human MCF7 cells assessed as cells at G0/G1 phase at 20 uM by flow cytometry (reference value: 41.9%); format: functional
MCF7 [13] = test: Cell cycle arrest in human MCF7 cells assessed as cells at Sub-G1 phase at 20 uM by flow cytometry (reference value: 3.3%); format: functional
MCF7 [14] = test: Cell cycle arrest in human MCF7 cells assessed as cells at G2/M phase at 30 uM by flow cytometry (reference value: 41.5%); format: functional
MCF7 [15] = test: Cell cycle arrest in human MCF7 cells assessed as cells at S phase at 40 uM by flow cytometry (reference value: 16.6%); format: functional
MCF7 [16] = test: Cell cycle arrest in human MCF7 cells assessed as cells at S phase at 20 uM by flow cytometry (reference value: 16.6%); format: functional
MCF7 [17] = test: Cell cycle arrest in human MCF7 cells assessed as cells at G0/G1 phase at 30 uM by flow cytometry (reference value: 41.9%); format: functional
MCF7 [18] = test: Inhibition of intracellular ROS production in human MCF7 cells assessed as decrease in DHE fluorescence intensity after 30 mins; format: functional, cell-based
Summary of the method: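 MCF-7 cells loaded with 10 µM DHE in PBS for 30 min, then exposed to different concentrations of compound. Intracellular ROS followed as DHE fluorescence on a microplate reader, excitation 300 nm and emission 610 nm, over 30 min.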

MCF7 [19] = test: Cell cycle arrest in human MCF7 cells assessed as cells at Sub-G1 phase at 40 uM by flow cytometry (reference value: 3.3%); format: functional

Structure (SMILES) | IC50 [1] | IC50 (HepG2) | IC50 (MCF7 [2]) | also measured
Brc1ccccc1Nc1nc2cccnc2[se]1 | 169 µM | 74.2 µM | 185 µM | 
c1ccc(Nc2nc3cccnc3[se]2)cc1 | 164 µM | 57.1 µM | 22.5 µM | inhibition (MCF7 [3]): Active; Activity (MCF7 [4]): 36.7%; Activity (MCF7 [5]): 7.5%; Activity [6]: tde; Activity (MCF7 [7]): Dose-dependent effect; Activity (MCF7 [8]): 50.8%; Activity [9]: tde; Activity (MCF7 [10]): 22.3%; Activity (MCF7 [11]): 13.4%; Activity (MCF7 [12]): 58.2%; Activity (MCF7 [13]): 27.1%; Activity (MCF7 [14]): 20.3%; inhibition (MCF7 [2]): Dose-dependent effect; Activity (MCF7 [15]): 25.8%; Activity (MCF7 [16]): 34.3%; Activity (MCF7 [17]): 50.5%; inhibition (MCF7 [18]): Dose-dependent effect; Activity (MCF7 [19]): 58.3%
Cc1ccc(Nc2nc3cccnc3[se]2)cc1 | 207 µM | 235 µM | 91.5 µM | 
Cc1ccccc1Nc1nc2cccnc2[se]1 | 121 µM | 507 µM | 52.5 µM | 
Clc1ccccc1Nc1nc2cccnc2[se]1 | 84.6 µM | 181 µM | 43.3 µM | 
Cc1cccc(Nc2nc3cccnc3[se]2)c1 | 54.3 µM | 56.7 µM | 56.4 µM | 
Cc1ccc(Nc2nc3cccnc3[se]2)cc1C | 182 µM | 145 µM | 202 µM | 
